The text below walks through data of ChEMBL document CHEMBL5550192, “Discovery of first-in-class PROTACs targeting maternal embryonic leucine zipper kinase (MELK) for the treatment of Burkitt lymphoma” (RSC Med Chem, 2024).

The target in data set [1] is T1, Protein cereblon/Maternal embryonic leucine zipper kinase (Homo sapiens, UniProt Q14680+Q96SW2). Put plainly: PROTAC activity at CRBN/MELK in human Ramos cells assessed as induction of MELK degradation by immunoblot analysis. The data set is classed as cell-based. In a few lines: (§1)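 Ramos cells in 12-well plates (1 mL medium) treated with compound at various concentrations. Lysed in 2X SDS sample buffer and boiled 15 min. Proteins resolved on 10% SDS-PAGE and transferred to PVDF. Probed with MELK, mTOR or p-mTOR antibodies, with β-actin/β-tubulin as loading controls. ECL detection, band densitometry, DC50 from nonlinear regression.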
Target sequence in this assay (Q14680 whole entry): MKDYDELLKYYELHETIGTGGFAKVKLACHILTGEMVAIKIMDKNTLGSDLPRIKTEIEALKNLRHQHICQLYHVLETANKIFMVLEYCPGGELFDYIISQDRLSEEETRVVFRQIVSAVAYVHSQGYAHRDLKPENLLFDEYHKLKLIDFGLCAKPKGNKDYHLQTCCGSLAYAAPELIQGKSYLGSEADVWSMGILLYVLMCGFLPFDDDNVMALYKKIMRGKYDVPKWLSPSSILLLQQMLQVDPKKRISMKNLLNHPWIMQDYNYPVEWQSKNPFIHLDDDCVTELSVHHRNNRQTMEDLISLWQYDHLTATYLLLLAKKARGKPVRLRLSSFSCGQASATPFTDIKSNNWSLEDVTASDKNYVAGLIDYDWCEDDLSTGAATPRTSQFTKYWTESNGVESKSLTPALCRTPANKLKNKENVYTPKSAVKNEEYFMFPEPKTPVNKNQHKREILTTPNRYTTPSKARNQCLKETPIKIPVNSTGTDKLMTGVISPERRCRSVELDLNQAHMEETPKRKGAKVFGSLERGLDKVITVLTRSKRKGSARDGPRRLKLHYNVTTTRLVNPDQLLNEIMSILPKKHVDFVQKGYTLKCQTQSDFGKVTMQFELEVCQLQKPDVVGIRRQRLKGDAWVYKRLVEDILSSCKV
Target sequence in this assay (Q96SW2 whole entry): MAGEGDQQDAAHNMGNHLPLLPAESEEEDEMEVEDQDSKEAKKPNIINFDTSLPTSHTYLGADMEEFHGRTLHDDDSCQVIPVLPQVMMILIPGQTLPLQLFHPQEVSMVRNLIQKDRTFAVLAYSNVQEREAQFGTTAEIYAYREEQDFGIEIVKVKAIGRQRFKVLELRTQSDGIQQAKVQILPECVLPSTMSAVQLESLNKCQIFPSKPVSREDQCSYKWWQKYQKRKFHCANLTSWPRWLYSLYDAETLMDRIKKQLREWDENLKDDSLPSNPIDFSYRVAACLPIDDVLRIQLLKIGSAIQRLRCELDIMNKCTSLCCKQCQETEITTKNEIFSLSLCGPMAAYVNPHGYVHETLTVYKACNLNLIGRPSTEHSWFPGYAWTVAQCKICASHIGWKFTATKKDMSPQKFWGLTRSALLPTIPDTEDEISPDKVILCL

Data set [2] deals with T1, Protein cereblon/Maternal embryonic leucine zipper kinase. Put plainly: PROTAC activity at CRBN/MELK in human Ramos cells assessed as residual activity at 5 uM measured after 48 hrs by immunoblot analysis relative to control. It counts as cell-based.
Target sequence in this assay (Q14680 whole entry, looked up): as the sequence (Q14680 whole entry) above
Target sequence in this assay (Q96SW2 whole entry, looked up): as the sequence (Q96SW2 whole entry) above
A short description of data set [3]: Selectivity ratio of CC50 for human MDA-MB-231 cells to IC50 for human Ramos cells.
Data set [4] has as its system Ramos. Put plainly: Cytotoxicity against human Ramos cells assessed as inhibition of cell growth measured after 72 to 96 hrs by CCK-8 method. The data set is classed as functional, cell-based. In a few lines: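 Ramos grown in RPMI 1640 with 10% FBS, 1% pen-strep, 1% NEAA and 50 μM 2-mercaptoethanol at 37°C, 5% CO₂. Plated at 3000 cells/well with compound diluted in medium from DMSO stock. Incubated 72–96 h, then CCK-8 added for 4 h. Absorbance read at 450 nm, normalized to DMSO-treated cells. EC50 from nonlinear regression.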
(In general: Tetrazolium dyes change colour on reduction, which living cells bring about.)

The next data set deals with MDA-MB-231. Put plainly: Cytotoxicity against human MDA-MB-231 cells assessed as inhibition of cell growth measured after 72 to 96 hrs by CCK-8 method. It counts as functional. Conditions: time 72-96 hrs. In a few lines:
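MDA-MB-231 grown in DMEM with 10% FBS, 1% pen-strep, 1% NEAA and 50 μM 2-mercaptoethanol at 37°C, 5% CO₂. Plated at 3000 cells/well with compound diluted in medium from DMSO stock. Incubated 72–96 h, then CCK-8 added for 4 h. Absorbance read at 450 nm, normalized to DMSO-treated cells. EC50 from nonlinear regression.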

Data set [5] relates to Ramos. Description: Induction of cell cycle arrest in human Ramos cells assessed as accumulation of cells at G2/M phase at 10 uM measured after 24 hrs by propidium iodide staining based flow cytometry analysis. The data set is classed as functional. An outline of the steps: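 Ramos cells exposed to compound or DMSO for 24 h, washed in cold PBS and fixed overnight in 70% ethanol. Stained with propidium iodide for 30 min at 37°C in the dark. Cell-cycle phase distribution determined by flow cytometry.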
(A flow cytometer gives signals particle by particle.)

Data set [6] relates to Ramos. Put plainly: Induction of apoptosis in human Ramos cells assessed as late apoptotic cells at 20 uM measured after 24 hrs by Annexin V-FITC and propidium iodide staining based flow cytometry analysis (reference value: 5.05%). It counts as functional. In a few lines: (§2)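 Ramos cells, 1×10^6 per well in 6-well plates, treated with compound or DMSO for 24 h. Washed in cold PBS, resuspended in Annexin V binding buffer, stained with Annexin V-FITC and propidium iodide. Populations quantified by flow cytometry.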

For data set [7], the target named is T1, Protein cereblon/Maternal embryonic leucine zipper kinase. Description: PROTAC activity at CRBN/MELK in human Ramos cells assessed as degradation of MELK by measuring half life at 20 uM measured for 48 hrs by Western blot analysis. It counts as cell-based. (In general: A western blot detects proteins with antibodies after separation by electrophoresis.)
Target sequence in this assay (Q14680 whole entry, looked up): as the sequence (Q14680 whole entry) above
Target sequence in this assay (Q96SW2 whole entry, looked up): as the sequence (Q96SW2 whole entry) above

Data set [8] has the same target. Put plainly: PROTAC activity at CRBN/MELK in human Ramos cells assessed as inhibition of mTOR phosphorylation measured after 24 hrs Western blot analysis. It counts as cell-based. An outline of the steps:
as §1
Target sequence in this assay (Q14680 whole entry): as the sequence (Q14680 whole entry) above
Target sequence in this assay (Q96SW2 whole entry): as the sequence (Q96SW2 whole entry) above

For data set [9] the target is unchanged. Description: PROTAC activity at CRBN/MELK in human Ramos cells assessed as degradation of MELK at 20 uM pretreated with MG132 followed by compound addition and measured after 24 hrs by immunoblot analysis. The data set is classed as cell-based.
Target sequence in this assay (Q14680 whole entry, looked up): as the sequence (Q14680 whole entry) above
Target sequence in this assay (Q96SW2 whole entry, looked up): as the sequence (Q96SW2 whole entry) above
The subject of data set [10] is Ramos. Description: Upregulation of MELK mRNA level in human Ramos cells at 20 uM incubated for 24 hrs by qPCR analysis. It counts as functional, cell-based. In a few lines:
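Ramos cells in 6-well plates exposed to 20 μM compound or DMSO for 24 h. MELK mRNA measured by qPCR with MELK-specific primers. Relative expression by the 2^-ΔΔCt method, normalized to 18S mRNA (actin also stated as internal control). Run in triplicate.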

Data set [11] concerns Ramos. Put plainly: Induction of apoptosis in human Ramos cells assessed as early apoptotic cells at 20 uM measured after 24 hrs by Annexin V-FITC and propidium iodide staining based flow cytometry analysis (reference value: 9.69%). It counts as functional. In a few lines: as §2
The test system of the next data set is DOHH-2. Put plainly: Upregulation of MELK mRNA level in human DOHH-2 cells at 20 uM incubated for 24 hrs by qPCR analysis. The data set is classed as functional, cell-based.
In data set [12] the target is T1, Protein cereblon/Maternal embryonic leucine zipper kinase. Put plainly: PROTAC activity at CRBN/MELK in human Ramos cells assessed as induction of MELK degradation by immunoblot analysis relative to control. It counts as cell-based. An outline of the steps:
as §1
Target sequence in this assay (Q14680 whole entry, looked up): as the sequence (Q14680 whole entry) above
Target sequence in this assay (Q96SW2 whole entry, looked up): as the sequence (Q96SW2 whole entry) above

For data set [13] the target is unchanged. Description: PROTAC activity at CRBN/MELK in human Ramos cells assessed as inhibition of mTOR phosphorylation at upto 64 uM measured after 24 hrs Western blot analysis. It counts as cell-based. In a few lines: as §1
Target sequence in this assay (Q14680 whole entry, looked up): as the sequence (Q14680 whole entry) above
Target sequence in this assay (Q96SW2 whole entry, looked up): as the sequence (Q96SW2 whole entry) above
The test system of data set [14] is Ramos. Put plainly: Induction of apoptosis in human Ramos cells assessed as viable cells at 20 uM measured after 24 hrs by Annexin V-FITC and propidium iodide staining based flow cytometry analysis (reference value: 84.9%). The settings on record: read-out: Activity. The data set is classed as functional. In a few lines:
as §2

The subject of data set [15] is Ramos. Description: Induction of apoptosis in human Ramos cells at 20 uM measured after 24 hrs by calcein-AM/propidium iodide staining based fluorescence microscopic analysis. It counts as functional, cell-based. In a few lines: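 Ramos cells, 2×10^5 per well in 12-well plates, exposed to compound or DMSO for 24 h. Washed in cold PBS, then stained with calcein-AM/propidium iodide working solution for 30 min at 37°C in the dark. Examined by fluorescence microscopy.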

Data set [16] deals with T1, Protein cereblon/Maternal embryonic leucine zipper kinase. Description: PROTAC activity at CRBN/MELK in human Ramos cells assessed as degradation of MELK at 20 uM pretreated with MLN4924 followed by compound addition and measured after 24 hrs by immunoblot analysis. The data set is classed as cell-based.
Target sequence in this assay (Q14680 whole entry, looked up): as the sequence (Q14680 whole entry) above
Target sequence in this assay (Q96SW2 whole entry, looked up): as the sequence (Q96SW2 whole entry) above
The subject of another data set is HUVEC. Description: Cytotoxicity against human HUVEC cells at 4 uM measured after 24 hrs by tube formation assay. It counts as toxicity, cell-based. An outline of the steps:
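HUVEC, 3×10^4 cells/well, seeded on Matrigel-coated wells (Matrigel set 4 h at 37°C) in medium containing compound. Tubes imaged by optical microscopy and quantified by image analysis. Three independent experiments.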

In data set [17] the test system is Ramos. Description: Induction of apoptosis in human Ramos cells assessed as necrotic cells at 20 uM measured after 24 hrs by Annexin V-FITC and propidium iodide staining based flow cytometry analysis (reference value: 0.34%). It counts as functional. In a few lines:
as §2

Activity calls are given as the source filed them. The rule behind the calls is not given here.

For `CC(C)COc1cnccc1-c1cnn(-c2ccc(N3CCN(Cc4cn(CCOCCNc5ccc6c(c5)C(=O)N(C5CCC(=O)NC5=O)C6=O)nn4)CC3)cc2)c1` (centres undefined), in data set [1], the DC50 was less than 5 µM. The Activity in [2] worked out at 49.3%.
On to `CC(C)COc1cnccc1-c1cnn(-c2ccc(N3CCN(Cc4cn(CCOCCOCCOCCOCCNc5ccc6c(c5)C(=O)N(C5CCC(=O)NC5=O)C6=O)nn4)CC3)cc2)c1` (centres undefined), for which the DC50 in [1] is less than 5 µM. In data set [2], the Activity amounted to 42.7%.
With `CN1CCN(c2ccc(-n3cc(-c4ccncc4OCC4CCNCC4)cn3)cc2)CC1`, the “Ratio CC50/IC50” value in [3] amounted to 0.7. Besides, the IC50 in the data set with Ramos [4] turned out to be 3.4 µM. Moreover, in the data set on MDA-MB-231, the 50% cytotoxic concentration (CC50) came to 2.3 µM.
On to `COc1cc(-c2cn[nH]c2)ccc1C(=O)Nc1ccc2c(c1)CCNCC2`, for which the “Ratio CC50/IC50” value in [3] was found to be 0.9. The IC50 in the data set on Ramos [4] was determined as 9.1 µM. Moreover, the CC50 with MDA-MB-231 was 7.9 µM.
For the molecule `CC(C)COc1cnccc1-c1cnn(-c2ccc(N3CCN(Cc4cn(CCOCCOCCNc5ccc6c(c5)C(=O)N(C5CCC(=O)NC5=O)C6=O)nn4)CC3)cc2)c1` (centres undefined), the outcome (with Ramos [5]; with Ramos [10]; in the data set on DOHH-2; in data set [13]; with Ramos [15]) was Active. Also, the “Ratio CC50/IC50” value in data set [3] turned out to be 7.6. In addition, in data set [1], the DC50 stood at 2.1 µM. The Activity in the data set with Ramos [6] is 12.8%; in the data set with Ramos [11], 42.1%; in data set [2], 14.3%; in the data set with HUVEC it was “Non-Toxic”; in the data set on Ramos [17], 0.25%. Further, in [7], the T1/2 was less than 3 h. The concentration giving a half-maximal response (EC50) was 1.8 µM in the data set with Ramos [4] and 2.3 µM in [8]. In addition, the result in data set [9] and in data set [16] was inactive. Besides, in data set [12], the Emax is 91.6%. Also, the viability at 20 µM in the data set with Ramos [14] worked out at 44.9%. Besides, in the data set with MDA-MB-231, the CC50 is 13.8 µM.
For the molecule `CC(C)COc1cnccc1-c1cnn(-c2ccc(N3CCN(Cc4cn(CCCCCCCNc5ccc6c(c5)C(=O)N(C5CCC(=O)NC5=O)C6=O)nn4)CC3)cc2)c1` (centres undefined), the DC50 in data set [1] is less than 5 µM. Further, the Activity in data set [2] came out at 37.7%.
On to `CC(C)COc1cnccc1-c1cnn(-c2ccc(N3CCN(Cc4cn(CCOCCOCCOCCNc5ccc6c(c5)C(=O)N(C5CCC(=O)NC5=O)C6=O)nn4)CC3)cc2)c1` (centres undefined), for which the 50% degradation concentration (DC50) in data set [1] was less than 5 µM. The Activity in [2] turned out to be 49.6%.

In general, DC50 refers to the midpoint of the concentration-degradation curve. A word on the IC50: it is the concentration needed to halve the response being measured. A word on the CC50: it is the concentration at which the toxic effect on the cells reaches its halfway point. A word on the EC50: it is the concentration that produces a half-maximal response. As usually defined, the Emax is the greatest response seen or fitted, relative to the assay's reference.
